Compound activity: PubChem BioAssay, several laboratories
Rce1 inh: yeast Rce1p protease inhibitors, primary screen, biochemical, fluorescence, cell-free homogeneous | yeast membranes, quenched prenylated peptide cleavage fluorescence | calls only | hit rate 0.27% among 290,000 | AID 2563, 2010;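 active means fall in fluorescence gain of 50% or more versus controls, with final raw signal at or below 3038400; inconclusive means same 50% fall but final raw signal above 3038400; inactive means fall in fluorescence gain under 50%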
Runt-CBFb FRET: inhibitors of RUNX1 Runt–CBFb binding, primary screen, biochemical, FRET, Cerulean-Runt, Venus-CBFb, uHTS. Runt-related transcription factor 1 (Homo sapiens) + Core-binding factor subunit beta …. Cerulean-Runt/Venus-CBFb FRET ratio 530/480, 1 h. inhibition, % at 20 µM. hit rate 0.46% among 220,000;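 active means inhibition over about 50% at 20 µM in the single-dose screen, limit read from the data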
Target sequence (Q01196 whole entry, looked up): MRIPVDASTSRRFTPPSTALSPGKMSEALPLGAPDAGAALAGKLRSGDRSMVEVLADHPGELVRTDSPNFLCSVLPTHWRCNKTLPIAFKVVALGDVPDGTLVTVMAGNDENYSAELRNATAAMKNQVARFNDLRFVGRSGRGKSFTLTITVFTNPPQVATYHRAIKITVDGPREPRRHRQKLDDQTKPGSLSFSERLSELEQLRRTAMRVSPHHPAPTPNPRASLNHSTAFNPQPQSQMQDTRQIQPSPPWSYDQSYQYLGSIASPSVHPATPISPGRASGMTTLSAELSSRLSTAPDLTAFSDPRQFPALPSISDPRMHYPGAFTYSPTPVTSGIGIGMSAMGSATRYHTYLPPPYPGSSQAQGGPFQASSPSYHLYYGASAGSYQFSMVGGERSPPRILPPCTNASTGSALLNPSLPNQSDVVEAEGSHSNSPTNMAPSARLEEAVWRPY
Target sequence (Q13951 whole entry, looked up): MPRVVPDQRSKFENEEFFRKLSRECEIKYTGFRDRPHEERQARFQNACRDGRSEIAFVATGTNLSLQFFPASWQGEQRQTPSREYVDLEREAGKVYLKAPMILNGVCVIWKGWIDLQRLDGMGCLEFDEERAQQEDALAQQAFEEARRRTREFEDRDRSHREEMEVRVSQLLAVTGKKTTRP
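Measured by: fluorescence energy transfer, 422 nm excitation, 530/480 nm emission; test system: Cerulean-tagged RUNX1 Runt domain (FRET donor) fusion protein; buffer or medium: Tris pH 7.5 buffer with BSA; compound: one dose, 20 µM compound, 1% DMSO; times: two 1 h room-temperature incubations shielded from light; benchmarks: unlabeled CBFb 5 µM, positive control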
Runt-SMMHC FRET: inhibitors of RUNX1 Runt–CBFb-SMMHC binding, primary screen, biochemical, FRET, Cerulean-Runt, Venus-CBFb-SMMHC, uHTS | Runt-related transcription factor 1 (Homo sapiens) + Core-binding factor subunit beta … | Cerulean-Runt/Venus-CBFb-SMMHC FRET ratio 530/480, 1 h | inhibition, % at 20 µM | hit rate 0.74% among 220,000 | AID 1434, 2008;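 active means mean inhibition across duplicate retests at 20 µM reaching about 50%, limit read from the data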;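 further: inhibitors lower the FRET ratio by blocking Runt binding to CBFb-SMMHC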
RanGTP-Impb inh: inhibitors of RanGTP-importin-beta interaction, primary screen, biochemical, FRET, CFP-Ran, YFP-importin-beta, homogeneous; inhibition, % (concentration not given with the values); hit rate 1.1% among 300,000; AID 2216, 2009; cell-free CFP-Ran/YFP-importin-beta FRET ratio;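 active means more than half of the replicate wells show a fall in the fluorescence ratio signal beyond about 16%, limit read from the data, passing the limit was not always enough; inconclusive means exactly half of the replicate wells pass the set limit; inactive means fewer than half of replicates pass the limit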
Platelet DG rel: inhibitors of platelet dense granule secretion, primary screen, cell-based, MLPCN, human platelets; human platelet-rich plasma, SFLLRN dense granule ATP release, luminescence; inhibition, %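 (compounds screened at 7.5 µM in platelet-rich plasma)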; hit rate 0.22% among 300,000;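 active means mean replicate score, as percent of positive control, at or above 50; inconclusive means mean below 50 but at least one replicate at or above 50; inactive means mean and every replicate below 50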
Large screens that a line does not name were inactive. Rows were chosen to be rich in hits. Some 1.8% of all compounds tested hit in one or more screens of this group.

O=C(NCc1ccccc1)c1cc2ccc(O)cc2oc1=O	Rce1 inh inconclusive, RanGTP-Impb inh 186 (no result: Runt-CBFb FRET, Runt-SMMHC FRET)
O=[N+]([O-])c1ccc(-c2cn3nc(-c4ccccc4)c(-c4ccccc4)nc3n2)cc1	RanGTP-Impb inh 42.0
CC(C)=CC(=O)Nc1nnc(C(C)C)s1	none (no result: Runt-CBFb FRET)
CCOC(=O)c1cc2c(=O)n3cc(C)ccc3nc2n(Cc2cccnc2)c1=N	none (no result: Rce1 inh, RanGTP-Impb inh, Platelet DG rel)
O=c1[nH]c2ccccc2nc1/C=C/c1ccc(F)cc1	RanGTP-Impb inh 37.6
O=C(Nc1ccc(S(=O)(=O)Nc2ccccc2)cc1)C1COc2ccccc2O1 (stereo not given)	Rce1 inh active
COc1ccc(Cn2c(O)c(C=Nc3ccccc3)c3ccccc3c2=O)cc1	none
CCCCn1c(N)c(N(CCOC)C(=O)CN(C)S(=O)(=O)c2ccc(F)cc2)c(=O)[nH]c1=O	none (no result: Runt-CBFb FRET, Runt-SMMHC FRET)
O=C(/C=C/c1c[nH]c2ccccc12)c1ccccc1	RanGTP-Impb inh 55
COc1ccc(OC)c(Nc2cc3ccccc3c(=O)[nH]2)c1	RanGTP-Impb inh inconclusive (no result: Runt-CBFb FRET, Runt-SMMHC FRET)
CCCCCn1c(=NC(=O)c2ccco2)c(C(=O)OCC)cc2c(=O)n3ccccc3nc21	RanGTP-Impb inh 137
O=[N+]([O-])c1cccc(/C=C/c2nc3ccc([N+](=O)[O-])cc3[nH]2)c1	none
Cc1cc(C)nc(N(C#N)Cc2cccc(Cl)c2)n1	RanGTP-Impb inh 50.6
CC1CCCC(NC(=O)C2N(CCCN3CCCC3)C(=O)C3C(C(=O)Nc4ccc(Cl)cc4)C4C=CC32O4)C1C (stereo not given)	none (no result: Runt-CBFb FRET, Runt-SMMHC FRET)
N#CC1=C(N)Oc2ccc3ccc(O)cc3c2C1c1cccnc1 (stereo not given)	none
CN1/C(=C\C(=O)c2cccs2)C(C)(C)c2ccccc21	Runt-SMMHC FRET 86, RanGTP-Impb inh 18
CN(C)c1nc(N)c2ncc(=S)[nH]c2n1	none
COc1cccc(NC(=O)CN(C)CC(=O)Nc2ccc(C)c([N+](=O)[O-])c2)c1	none (no result: Runt-CBFb FRET, Runt-SMMHC FRET)
Oc1c(C=Nc2cccnc2)sc2ccccc12	Runt-SMMHC FRET 63, RanGTP-Impb inh 22
O=c1[nH]c2ccccc2n1CCC1CCCCC1	none
Cc1cccn2c(=O)c3cc(C(=O)NC4CCCCC4)n(C)c3nc12	none (no result: Runt-CBFb FRET, Runt-SMMHC FRET)
O=C(Cn1cnc2c(cnn2-c2ccc(F)cc2)c1=O)OCc1ccccc1	Platelet DG rel 52.6
COc1c(Cl)cc(Cl)cc1/C=N/n1cnnc1	none
N=c1c(S(=O)(=O)c2ccc(Br)cc2)cc2c(=O)n3ccccc3nc2n1C1CCCC1	RanGTP-Impb inh 69 (no result: Runt-CBFb FRET, Runt-SMMHC FRET)
COc1ccccc1Nc1cc2cc(Br)ccc2c(=O)[nH]1	RanGTP-Impb inh 34 (no result: Runt-CBFb FRET, Runt-SMMHC FRET)
Cc1ccc(SCC(=O)OCC(=O)NC2(C#N)CCCCC2)cc1	RanGTP-Impb inh inconclusive (no result: Runt-CBFb FRET, Runt-SMMHC FRET)
CCOC(=O)c1c(/N=C/c2cccc(C)c2O)sc2c1CCN(C)C2	none
Cc1cc(C(N)=O)c2cc(Br)ccc2n1	RanGTP-Impb inh 27
CCC(=O)Nc1sc2c(c1C(N)=O)CCC2	none
O=C(CCC(=O)N/N=C/c1cc(Cl)cc(Cl)c1O)NCc1ccccc1	Runt-SMMHC FRET 92, RanGTP-Impb inh 43
CC(=O)Oc1ccc(/C=C/c2nc3ccccc3c(=O)o2)cc1	Platelet DG rel 83 (no result: Runt-CBFb FRET, Runt-SMMHC FRET)
CCOC(=O)c1c(NC(N)=O)sc(C)c1C	none
COc1ccc(C(=O)NC(C(=O)NCCc2ccc3c(c2)OCCO3)C(C)C)cc1 (stereo not given)	none
Cc1nn(Cc2ccc([N+](=O)[O-])cc2)c(=O)n1-c1cccc(Cl)c1	RanGTP-Impb inh 20.4
Cc1ccc(S(=O)(=O)C(C#N)c2nc3ccccc3nc2OCCO)cc1 (stereo not given)	RanGTP-Impb inh 26
Cc1cccn2c(=O)c3cc(C(=O)NC4CCCCC4)c(=N)n(CCN4CCOCC4)c3nc12	Runt-CBFb FRET 97, Runt-SMMHC FRET 128, RanGTP-Impb inh 113
Cc1ccc(C)c(NC(=O)/C(C#N)=C/c2cn(CC(=O)NCc3ccco3)c3ccccc23)c1	RanGTP-Impb inh 97.7
N=c1c(C(=O)NC2CCCC2)cc2c(=O)n3ccccc3nc2n1CC1CCCO1 (stereo not given)	RanGTP-Impb inh 174 (no result: Runt-CBFb FRET, Runt-SMMHC FRET)
C/C(=N\Nc1cc(C(F)(F)F)ccc1Cl)c1ccncc1	none (no result: Runt-CBFb FRET, Runt-SMMHC FRET)
O=C1CCC/C1=C\c1ccccc1	RanGTP-Impb inh 149
O=C(O)C(=O)/C(=C\c1ccc(Cl)cc1)c1ccc2ccccc2n1	Runt-SMMHC FRET 96.0
O=C(COC(=O)c1c[nH]c(=O)[nH]c1=O)Nc1ccccc1Br	Platelet DG rel 82
NC(N)=Nc1nc(-c2ccccc2)c2ccccc2n1	RanGTP-Impb inh 26
CCCn1c(=NC(=O)c2ccc3c(c2)OCO3)c(C#N)cc2c(=O)n3cccc(C)c3nc21	Runt-CBFb FRET 125, Runt-SMMHC FRET 67 (no result: Rce1 inh, RanGTP-Impb inh, Platelet DG rel)
CCC(Sc1nc(C)cc(C)n1)C(=O)NC1=NN=C(c2ccc(C)cc2)CS1 (stereo not given)	none
COC(=O)COc1ccc2cc(-c3ccccc3)c(=O)oc2c1	RanGTP-Impb inh inconclusive (no result: Runt-CBFb FRET, Runt-SMMHC FRET)
CCN(CC)c1ccc(/C=N/NC(=O)c2ccco2)cc1	none
COc1cc2ccc(=O)oc2c(O)c1OCC=C(C)C	Runt-CBFb FRET 61.0, Runt-SMMHC FRET 62.5
CC(C)c1ccc(CN(C(=O)c2cccs2)C2CCS(=O)(=O)C2)cc1 (stereo not given)	none (no result: Runt-CBFb FRET, Runt-SMMHC FRET)
CCOC(=O)c1ccc[n+](CC(=O)c2ccccc2)c1	RanGTP-Impb inh 25
COc1ccc(C(=O)/C=C\c2ccc(NC(=O)c3cccs3)cc2)cc1	RanGTP-Impb inh 23
Cn1c(C(=O)NCC2CCCO2)cc2c(=O)n3ccccc3nc21 (stereo not given)	Runt-SMMHC FRET 61
CCc1cc2c(=O)c(-c3nc4ccccc4n3C)c(C)oc2c(CN(CC)CC)c1O	none
Cc1cc(N2C(=O)C3C4C=CC(C4)C3C2=O)ccc1NC(=O)c1cccs1 (stereo not given)	Rce1 inh active
O=C(CCC(=O)N/N=C/c1ccc(Br)s1)NCc1ccccc1	none
CCCCn1c(NS(=O)(=O)c2ccccc2)c(S(=O)(=O)c2ccc(C)cc2)c2nc3ccccc3nc21	Runt-SMMHC FRET 53, RanGTP-Impb inh 51
Cc1ccn2c(=O)nc(SCC(=O)NC3CCCC3)nc2c1	RanGTP-Impb inh 18 (no result: Runt-CBFb FRET, Runt-SMMHC FRET)
